Lmaj promast – Leishmania major promastigote growth inhibition, primary screen | Leishmania major promastigotes, resazurin fluorescence viability | inhibition, % at 10 µM | actives 9% (n = 200,000) | AID 1063, 2008;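 further: promastigotes grown with compound for 44 hours at 28 °C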
WT yeast gro inh – growth inhibition of WT strain, primary screen, mitochondrial fusion inhibitor project, WT and mutant strains, chemical genetic; mitochondrial fusion phenotypic screen; inhibition, % at 10 µM; actives 2.1% (n = 190,000); in the data active means inhibition above about 58%; tested in S. cerevisiae
Diaph inh CS – diaphorase inhibitors and chemical oxidizers, primary screen, counter-screen for diaphorase-coupled primary assays, biochemical, uHTS, resorufin fluorescence. inhibition, % at 20 µM. actives 0.69% (n = 190,000). AID 1217, 2008. diaphorase resazurin-to-resorufin fluorescence, NADH, 16 min; bacterial (C. kluyveri) enzyme, not human;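 active means primary screen inhibition at 20 µM above a set limit, cut at about 50% in these data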;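 further: plate controls were DMSO with full reaction for no effect and wells lacking NADH for full effect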
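System: Diaphorase enzyme from Clostridium kluyveri | Amount: Enzyme working solution with 0.14 U/mL diaphorase | Benchmarks: No-NADH positive control and DMSO neutral control | Signal: Fluorescence of resorufin formed from resazurin, Ex 544/Em 590 nm | Schedule: 16-min room-temperature incubation before reading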
G6PDH counter – L. mesenteroides G6PDH inhibitors, counter-screen for G6PDH-coupled screening assays, biochemical, Leuconostoc mesenteroides enzyme; inhibition, % at 5 µM; actives 0.12% (n = 200,000); Purified L. mesenteroides G6PDH, diaphorase/resazurin coupled fluorescence, 45 min
Diaph act CS – compounds boosting diaphorase resazurin reduction – biochemical, uHTS, resorufin fluorescence, counter-screen for diaphorase-coupled primary assays, primary screen; Diaphorase/resazurin coupled assay, 16 min; stronger effect = higher value; 1 = vehicle wells, 0 = NADH-free wells; activation factor at 20 µM; actives 0.005% (n = 190,000);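 active means diaphorase activity raised at least twofold by the compound at 20 µM; inactive means activation factor below 2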
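Material: purified diaphorase enzyme from Clostridium kluyveri / Medium: HEPES pH 7.4 buffer with MgCl2 and Tween 20 / Schedule: enzyme reaction of 16 min at room temperature / Measured by: resorufin fluorescence, excitation 544 nm, emission 590 nm / Evaluation: rise in resorufin formation, marking diaphorase activation or chemical reduction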
Starred values were filed as active, the others as inactive; . = not tested or not shown. Compounds with a hit are over-represented: about 11% of the library has one in this group of screens. Unless noted, no stated cut-off is given here; in the data, active means inhibition above about 50%; inactive means the rest.

SMILES | Lmaj promast | WT yeast gro inh | Diaph inh CS | G6PDH counter | Diaph act CS
Clc1cncc(Cl)c1NNc1c2ccccc2nc2ccccc12 | 25 | 83* | 16 | -47 | 0.8
CC1CCN(S(=O)(=O)c2ccc(S(=O)(=O)NCC3COCCO3)cc2)CC1 (centres undefined) | 0 | -5 | 15 | 3 | 0.8
Cc1nnn(C23CC4CC(CC(CC(=O)Nc5ccc(C)c(C)c5)(C4)C2)C3)n1 | 68* | 4 | 18 | 10 | 0.8
O=C(COC(=O)c1cccc(NC(=O)c2ccco2)c1)c1ccc(Br)cc1 | 99* | 32 | 22 | 0 | 0.8
Cn1c2c(c(=O)n(C)c1=O)C(c1cccc(Br)c1)C1C(=O)c3ccccc3C1=N2 (centres undefined) | 1 | . | . | . | .
COc1cc(/C=C2/OC(=O)c3cc([N+](=O)[O-])ccc32)cc(OC)c1OC | -6 | . | . | . | .
Cc1cccc(NC(=O)CSc2nc3ccccc3c3nc(CCc4c(C)n[nH]c4C)nn23)c1 | 19 | -13 | 28 | -6 | 0.7
CN1CCN(CC(=O)Nc2ccc(OCc3ccccc3)cc2)CC1 | 5 | -1 | 7 | 8 | 0.9
O=C(CSc1nc2ccccc2o1)Nc1nc2ccccc2s1 | -3 | 15 | 1 | 0 | 1
CN(C)CCCNC(=O)c1ccc(Cl)c(S(=O)(=O)N(C)c2ccccc2)c1 | 3 | -2 | -5 | 11 | 1
Cc1ccc2[nH]c(=O)c(C(c3nnnn3CC3CCCO3)N3CCc4ccccc4C3)cc2c1 (centres undefined) | 37 | 10 | 63* | 11 | 0.4
O=C(CN1CCN(Cc2ccccc2)CC1)N=Nc1c(O)[nH]c2ccccc12 | 96* | -10 | 15 | -17 | 0.8
CC(C)Cc1cc(C(=O)N2CCN(C(c3ccccc3)c3ccccc3)CC2)no1 | -3 | 59* | 23 | 3 | 0.8
CC(C)NC(=O)C1CCN(C(=O)c2cc3sccc3n2Cc2ccc(F)cc2)CC1 | 13 | 0 | 13 | 5 | 0.9
Cc1ccc(S(=O)(=O)CCc2nnc(NC(=O)COc3cccc(C)c3)s2)cc1 | -4 | 32 | 1 | -2 | 1
Cc1cc(/C=C(/C#N)c2cccc(F)c2)c(C)n1-c1cccnc1 | 99* | 35 | 26 | -18 | 0.7
O=C(Nc1ccc(Cl)cc1)NC1CCCC1Cc1ccco1 (centres undefined) | 24 | -53 | 11 | 20 | 0.9
CCn1c(SCc2c(F)cccc2Cl)nnc1-c1ccco1 | 9 | 43 | 13 | -10 | 0.9
Cc1cc(C)n(C(C[N+](=O)[O-])c2ccc(Cl)cc2)n1 (centres undefined) | 100* | 48 | -2 | -4 | 1
COc1ccc(OC)c(S(=O)(=O)N2CCC(C(=O)N3CCc4ccccc4C3)CC2)c1 | 10 | . | 19 | 2 | 0.8
CCCCCCC(=O)NC(Nc1ccc(S(N)(=O)=O)cc1)C(Cl)(Cl)Cl (centres undefined) | -2 | 5 | 23 | -1 | 0.8
O=C(CN(c1ccc2c(c1)OCCO2)S(=O)(=O)c1ccccc1)N1CCN(Cc2ccccc2)CC1 | 15 | 11 | 25 | 4 | 0.7
C=CCSc1ncc(CO)n1Cc1ccccc1 | -5 | 11 | 0 | 1 | 1
O=C(Nc1nc(-c2nc3ccccc3s2)cs1)c1ccco1 | -8 | 12 | -21 | 1 | 1.2
CN1CCCC(CC2Oc3ccccc3Sc3ccccc32)C1 (centres undefined) | 100* | 39 | -2 | 4 | 1
CC(OC(=O)CNC(=O)c1ccccc1F)C(=O)Nc1nc(-c2ccccc2)cs1 (centres undefined) | -3 | 0 | 0 | 4 | 1
COc1ccc(OC)c(-n2nnnc2SCC(=O)NCc2ccc3c(c2)OCO3)c1 | 5 | 13 | 23 | -17 | 0.8
COc1cccc(/C=N/Nc2nccnc2Cl)c1O | 100* | 26 | 39 | 10 | 0.6
O=C1c2cccc3cccc(c23)C(=O)N1CCN1CCN(CC(O)COc2ccc3ccccc3c2)CC1 (centres undefined) | 81* | 99 | -21 | -23 | 1.2

Screens from PubChem.
